Source: PubChem BioAssay
In the library only some 0.95% were active in any assay of this set; here they are far more common.
ABCB1 inh: human ABCB1 inhibition, ABCG2 as counter-screen; inhibition, % at 6.6 µM; AID 1326; CCRF-Adr cells, JC-1 efflux, flow cytometry; P08183; hit rate 0.067% among 190,000; in the data active = inhibition above about 40%;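 also: 0% = vehicle and 100% = reference inhibitor; higher value means more JC-1 retained so stronger ABCB1 efflux block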
Arbovirus inh: blocks arbovirus infection; AID 1251; inhibition, % at 10 µM; arbovirus infection cell-based antiviral screen; hit rate 0.37% among 200,000; in the data active = inhibition above about 30%
HSV replic up: increases HSV replication in cells. HSV replication augmentation in cells, fold increase. maximum fold increase. hit rate 0.005% among 220,000; in the data active = maximum fold increase above about 1.5; inconclusive = no clear call, values can overlap the other calls; tested in PC3 cells
Furin inhibitor: human furin inhibition. inhibition, % at 20 µM or 30 µM. AID 463115. purified furin, fluorogenic substrate cleavage. hit rate 0.061% among 220,000. P09958; in the data active = inhibition above about 25%
NCF1 inh: inhibitors of human p47phox binding; P14598; inhibition, % at 24.7 µM; p47phox/p22phox peptide binding, fluorescence polarization, 2 h; hit rate 0.53% among 220,000;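 active = inhibition above about 30%, limit read from the data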;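 also: 0% = p47phox with labelled peptide and 100% = labelled peptide alone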
Target sequence (P14598 whole entry, looked up): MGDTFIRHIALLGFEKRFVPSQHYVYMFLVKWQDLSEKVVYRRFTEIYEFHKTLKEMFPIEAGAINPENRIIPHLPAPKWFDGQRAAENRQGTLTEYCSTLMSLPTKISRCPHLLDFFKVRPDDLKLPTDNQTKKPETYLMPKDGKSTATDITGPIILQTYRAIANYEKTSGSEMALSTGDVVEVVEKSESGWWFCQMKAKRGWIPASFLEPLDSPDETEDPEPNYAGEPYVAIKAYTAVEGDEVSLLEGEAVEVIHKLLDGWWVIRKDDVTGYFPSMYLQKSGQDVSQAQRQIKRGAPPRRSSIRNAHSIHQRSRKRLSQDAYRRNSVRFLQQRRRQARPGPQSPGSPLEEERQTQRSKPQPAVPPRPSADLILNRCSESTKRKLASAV
ABCG2 inh: human ABCG2 inhibition, ABCB1 as counter-screen; Q9UNQ0; IgMXP3 cells, JC-1 efflux, flow cytometry; inhibition, % at 6.6 µM; hit rate 0.1% among 190,000;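 active = inhibition above 80%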;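 also: 0% = DMSO and 100% = nicardipine control wells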
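test system = two drug-resistant human cell lines, ABCG2 and ABCB1 | amount = 3 million cells/mL final, two lines in 1:1 ratio | reagent = JC-1 transporter substrate | doses = one concentration, 6.6 µM final | incubation = 10 min at 25 °C | signal = flow cytometric JC-1 green MFI at 530 nm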
Numbers without * were called inactive; i = inactive; ? = inconclusive; . = no result given.

SMILES	ABCB1 inh	Arbovirus inh	HSV replic up	Furin inhibitor	NCF1 inh	ABCG2 inh
O=C(Cn1c(=S)[nH]c2ncccc2c1=O)NCCc1ccccc1	0	-7	i	-10	-7	-3
Cc1ccc2nc(=O)c(NNc3ccccc3)cnc2c1	-3	-18	i	4	4	19
O=C1c2ccccc2C(O)N1Cc1cccs1 (stereo not drawn)	1	0	i	-17	-5	3
Cn1c2ccccc2c(=O)c2c(=O)n(C3CCCCCC3)c(C3CCCCC3)nc21	1	-17	i	-8	45*	33
COc1ccc2nc(NC(=O)c3ccc(-n4nc(C)cc4C)cc3)sc2c1	0	-7	i	-29	-3	-1
CCN(c1ccccc1)S(=O)(=O)c1ccc(Cl)c(C(=O)N(CC2CCCO2)C2CCS(=O)(=O)C2)c1 (stereo not drawn)	1	2	i	-28	-14	4
CC(=O)NS(=O)(=O)c1ccc(NC(=O)c2ccc3c(c2)C(=O)N(CCC(C)C)C3=O)cc1	-1	2	i	-7	59*	-8
N#C/C(=C\c1ccco1)C(=O)Nn1cnnc1	0	3	i	1	4	2
COc1ccc(CNC(=O)c2ccc(C(C)(C)C)cc2)cc1	1	-4	i	-23	-1	6
Cc1cc2c(ncn2Cc2ccccc2)c([N+](=O)[O-])c1C	1	-4	i	-16	-8	6
O=C(Cn1c(O)c(/C=C2\C=Nc3ccccc32)sc1=O)N1CCOCC1	1	4	i	-17	-8	11
COc1ccc2nc(C)cc(SCC(=O)N/N=C/c3c(OC)ccc4ccccc34)c2c1	.	-11	i	-4	42*	-4
CCOC(=O)c1ccc2[nH]c3c(c2c1)CCCC3O (stereo not drawn)	0	14	i	-27	48*	5
O=C(O)CCCC(=O)Nc1cccc(C(=O)Nc2ccccc2C(=O)O)c1	3	5	i	-28	3	5
COc1ccc2c(c1)CCN1C2CCN2C(=O)CCC21 (stereo not drawn)	.	.	i	-10	-3	.
O=C(NNC(=O)C1CCCN(c2ncccn2)C1)c1ccncc1 (stereo not drawn)	0	2	i	-17	9	0
Cc1ccc(C(=O)COC(=O)c2ccc3c(c2)C(=O)N(c2cccc4ncccc24)C3=O)cc1C	0	5	i	-2	73*	0
COc1cccc(-c2nc(C(N)=O)c3[nH]c(=O)n(-c4cccc(Cl)c4)c3n2)c1OC	1	0	i	-30	-10	7
O=C(N/N=C/c1ccc([N+](=O)[O-])o1)c1cc2c(ccc3ccccc32)o1	-1	-11	i	-17	30*	-1
Cc1cccc(N2CCN(C(=S)Nc3ccc4nc(N5CCN(C)CC5)cc(C)c4c3)CC2)c1C	1	-20	i	-2	44*	8
Cn1c(O)c(N=Nc2nc(-c3ccccc3)cs2)c2ccccc21	-1	4	i	-4	-9	-18
O=C(CN1CCC(NC(=O)c2ccc(F)cc2)CC1)NCc1ccccc1F	0	-5	i	-15	50*	1
C=CCc1cccc2cc(C(=O)Nc3ccccc3C(=O)O)c(=O)oc12	0	32*	i	-12	-21	-1
CCSc1nc2c(sc3nc(C)cc(C)c32)c(=O)[nH]1	0	37*	.	-17	-10	3
O=C(NCc1ccccc1)C1COc2ccccc2O1 (stereo not drawn)	2	-1	i	30*	6	10
SMILES	ABCB1 inh	Arbovirus inh	HSV replic up	Furin inhibitor	NCF1 inh	ABCG2 inh
CN(C(=O)CSc1nnc(-c2cccnc2)n1-c1ccccc1F)C1CCS(=O)(=O)C1 (stereo not drawn)	0	-2	i	-18	0	1
COCCn1c(SCC(=O)N2CCCc3ccccc32)nc2c(c1=O)SC(C)C2 (stereo not drawn)	-2	-10	i	1	-7	-6
Cc1ccccc1NC(=O)Cn1c(O)c(N=NC(=O)c2ccccc2O)c2ccccc21	-1	-5	i	-1	50*	-8
Cc1cc(OCC(=O)Nc2ccc(F)c(F)c2)nc(C(C)C)n1	0	0	i	-18	165*	0
O=C(Nc1cc([N+](=O)[O-])ccc1F)c1cccs1	0	1	i	-4	75*	3
COc1ccc(-c2ccc(-c3nc4c(c(=O)[nH]c(=O)n4Cc4ccccc4)n3C)o2)c([N+](=O)[O-])c1	2	-28	i	6	55*	17
NS(=O)(=O)c1ccc(-c2ccc(/C=C3\SC(=S)N(C4CCS(=O)(=O)C4)C3=O)o2)cc1 (stereo not drawn)	.	.	i	-22	36*	.
O=C(CN1C(=O)c2ccccc2C1=O)Nc1sc2c(c1C(=O)NCc1ccco1)CCCC2	0	13	i	29*	-27	1
CC(C)(C)c1cc(C(=O)NCc2cc(F)cc3c2OCOC3)n(Cc2ccccc2)n1	.	.	i	-15	-1	.
CN1CCc2nc3sc(C(=O)C45CC6CC(CC(C6)C4)C5)c(N)c3cc2C1	1	-31	.	-17	48*	5
COC(=O)C1C(=O)/C(=C/N(C)C)C(=O)CC1(C)C (stereo not drawn)	-1	6	i	38*	-13	-3
CCOC(=O)c1c(C)nc2ccccc2c1-c1ccccc1	1	-4	.	-18	-15	20
Cc1nc2c(C)cccc2cc1C(=O)N/N=C/c1cccnc1	1	-2	i	-13	-13	6
COc1ccc(/C=N/NC(=O)CNC(=O)COc2ccccc2)cc1	0	15	i	-11	8	-1
CCCCc1nn2c(N)c(/C=C3\C=Nc4ccccc43)c(=O)nc2s1	.	33*	.	-7	-88	-2
O=C(O)CSc1cc(C(=O)c2ccccc2O)cn2c(=O)c3c(-c4ccccc4)csc3nc12	-1	70*	i	-29	-28	-3
CNc1ccc2nnc(C(F)(F)C(F)(F)C(F)(F)F)n2n1	1	-3	i	-9	-1	10
Cn1cccc1Cc1nnc(SCC(=O)N2CCCC2)n1CCc1ccccc1	0	0	i	-21	3	0
COc1ccc(Cn2c(C)c(C)c(C#N)c2NC(=O)Nc2cccc(Cl)c2)cc1	1	79*	?	-23	-15	39
COc1cc(NC(=S)NC2CC(C)(C)NC(C)(C)C2)c(OC)cc1Cl	2	-6	i	-14	-11	3
CC(C)c1cccc(OCCCCN(C)C)c1	0	-1	i	-23	0	0
CCCc1cc(=O)n2c([nH]c3ccccc32)c1C#N	0	-21	i	-16	48*	1
CN(C)c1ccc(/C=C/C=C2/SC(=S)N(c3ccccc3)C2=O)cc1	1	-2	.	-7	107*	6
O=C(Nc1ccc(Br)cn1)c1cccc(-c2cc3ccccc3oc2=O)c1	0	2	i	-25	37*	-1
COc1ccc(-n2nc(C(=O)Nc3nc4ccc(OC)cc4s3)c3ccccc3c2=O)cc1	1	-11	i	-8	38*	6
O=C(NCc1cccnc1)c1cc(-c2ccccc2)on1	1	-4	i	-18	7	4
CCN1C(c2ccccc2)=C(c2ccccc2)S/C1=C/C=C1\SC(=S)N(C)C1=O	0	-4	.	-14	42*	0
O=S(=O)(c1ccc(Oc2ccc(Cl)cc2)c(S(=O)(=O)N2CCCCC2)c1)N1CCCCC1	1	38*	i	-15	3	2
